Screening data deposited in PubChem BioAssay by several laboratories.
In the library only some 1.8% were active in any assay of this set; here they are far more common.
Rev-erbA mod: modulators of Rev-erb alpha DNA binding, primary screen, biochemical, FITC-DNA, fluorescence polarization, uHTS; Rev-erbα–FITC-DNA binding, 90 min; activity, % at 10 µM; Nuclear receptor subfamily 1 group D member 1 (Homo sapiens), P20393; 0.79% of 370,000 active;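 active = activity above about 14%, limit read from the data; passing the limit was not always enough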;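 note: 0% = DMSO wells with 35 nM protein and 100% = DMSO wells with 750 nM protein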
Rin1 Abl inh: inhibitors of Rin1-Abl protein binding, primary screen, biochemical, TR-FRET; 0.4% of 360,000 active; inhibition, % at 7.35 µM; in the data active = inhibition above about 5%, passing the limit was not always enough
PG9 Ab binder: binders of HIV-1 gp120 antibody PG9, primary screen, biochemical, TR-FRET. inhibition, % at 6.7 µM. 0.43% of 360,000 active. TR-FRET gp120-PG9 antibody binding. HIV-1 gp120 / PG9 antibody interaction. AID 624416, 2012; in the data active = inhibition above about 8.5%
Tb MetRS inh: T. brucei MetRS inhibitors, primary screen, biochemical, luminescence | inhibition, % at 11.9 µM | methionyl-tRNA synthetase (Trypanosoma brucei brucei) | purified T. brucei MetRS, ATP depletion, Kinase-Glo luminescence | 0.4% of 360,000 active | AID 624268, 2012;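 active = inhibition above a per-plate cutoff of the control wells' mean inhibition plus 3 SD, cut at about 5.5% in these data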;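 note: 0% = DMSO wells median and 100% = median of wells with control inhibitor compound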
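Test system: purified T. brucei MetRS enzyme. Also added: ATP, methionine and E. coli bulk tRNA substrates. Compound: 11.9 µM single point. Schedule: 15 min enzyme-compound preincubation, 2 h reaction, 10 min detection, 25 °C. Signal: luciferase luminescence of residual ATP, Kinase-Glo. Evaluation: percent inhibition versus plate control medians. Controls: DMSO wells, low control.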
Rin1 Abl conf: Rin1-Abl binding inhibitor retest, confirmation, biochemical, TR-FRET | shares compounds with Rin1 Abl inh | purified proteins | inhibition, % at 7.35 µM | 49% of 1,300 active
GFP quench: GFP fluorescence inhibitors and quenchers, artefact control for Rin1-Abl interaction inhibitor project, biochemical; inhibitors/quenchers counterscreen; inhibition, % at 6.75 µM; shares compounds with Rin1 Abl inh; 8.5% of 1,300 active;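 note: ABL1-eGFP fusion protein alone without its partner RIN1-SBP; 0% = protein with vehicle and 100% = wells lacking protein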
GFP quench DR: GFP fluorescence inhibitors and quenchers, dose response, artefact control for Rin1-Abl interaction inhibitor project, biochemical; shares compounds with Rin1 Abl inh; GFP fluorescence interference/quenching counterscreen; IC50, µM; 230 tested, under 10 active; call rule not given here;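 note: ABL1-eGFP fusion protein alone without its RIN1 binding partner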
* marks the source's active call; other numbers are inactive results; x = not tested or not shown. Cut-off read from the data, not from the text of the source, unless noted: active = inhibition above about 6.5%; inactive = the rest.

SMILES | Rev-erbA mod | Rin1 Abl inh | PG9 Ab binder | Tb MetRS inh | Rin1 Abl conf | GFP quench | others
CCCCOc1ccc(C(=O)N(Cc2ccco2)C2CCS(=O)(=O)C2)cc1 (configuration not stated) | x | 9.6* | x | 0 | 2 | -2
CC(C)C[C@@H]1COc2cc(N3CCSCC3)ccc2S(=O)(=O)N1C | 6 | x | x | x | x | x
c1nc(NCC2CCCO2)c2[nH]cnc2n1 (configuration not stated) | 4 | -3 | 0 | 0 | x | x
COc1ccccc1CNc1nc(NCCNC(C)=O)c2sccc2n1 | -6 | 19* | -1 | 0 | 15* | 0
CCCCCn1c(=O)[nH]c2cc(C(=O)N3CCN(c4ccc(C(C)=O)cc4)CC3)ccc2c1=O | 7 | 1 | 1 | -1 | x | x
Oc1ccc(N=Nc2ccc3c(c2)OCCO3)c2cccnc12 | 7 | 11* | -1 | -1 | 8.4* | 8.1*
O=C(CCc1ccc(S(=O)(=O)N2CCOCC2)cc1)N/N=C/c1ccc(O)c(O)c1O | -6 | 13* | -1 | 3 | 11* | 9.4*
C/C(=C\C(=O)OCCCCCCCCC(=O)O)C[C@@H]1OC[C@H](C[C@@H]2O[C@H]2[C@@H](C)[C@H](C)O)[C@@H](O)[C@H]1O | 4 | 0 | -1 | -1 | x | x
COc1cc(/C=C2\C(=O)N(c3ccc(S(N)(=O)=O)cc3)N=C2C)ccc1OC(=O)c1ccco1 | -2 | 10* | -1 | 0 | -1 | 0
CCOc1ccc(/C(O)=C2/C(=O)C(=O)N(CCOCCO)C2c2ccccc2)cc1 (configuration not stated) | 6 | -2 | 6 | 0 | x | x
Cc1ccc(NC2c3ccccc3C(=O)N2c2cccnc2)cc1 (configuration not stated) | -1 | -4 | -2 | -1 | x | x
O=c1c(-c2ccccc2)coc2c(CN3CCCC3)c(O)ccc12 | 5 | 5.9* | -2 | 0 | -2 | 0
O=c1cc(-c2ccccc2)oc2cc(O)ccc12 | 2 | 64* | 2 | 0 | 0 | 0
COc1ccc(O)c(C(c2c(C)[nH][nH]c2=O)c2c(C)[nH][nH]c2=O)c1 | -2 | 22* | -2 | 1 | 0 | -1
CS(=O)(=O)N1CCCC(C(=O)Nc2ccc(F)c(F)c2)C1 (configuration not stated) | 1 | -1 | 2 | 0 | x | x
C=CCNc1ncnc2ccccc12 | -2 | 3 | 0 | 0 | x | x
CCC(=O)NC(c1ccco1)c1cc(Br)c2cccnc2c1O (configuration not stated) | -3 | 7.9* | -1 | 0 | 8.1* | 4
C#CCOCCOCCOCCNc1nc(N2CCOCC2)nc(N2CCN(C(=O)[C@H](Cc3ccc(O)cc3)n3cc([C@@H](N)C(C)CC)nn3)CC2)n1 (some centres not stated) | -7 | 11* | 0 | 0 | 14* | 0
CN1CCc2c(C#N)c(N3CCCCC3)nc(NCc3ccccc3)c2C1 | -2 | -6 | 0 | 0 | x | x
c1ccc2c(c1)nc(-c1ccncc1)n2CCNc1nc(CN2CCCCC2)cs1 | 3 | 0 | 1 | 0 | x | x
CN(C)CCCNC(=O)c1ccc(-c2cc(O)c3ncccc3c2)cc1 | 5 | 25* | -3 | 0 | 31* | 19*
CCOC(=O)N1CCC2(CC1)C(C#N)=C(N)OC1=C2C(=O)CC(C)C1 (configuration not stated) | -2 | 17* | 0 | 1 | 0 | -2
CC1CC(C)CN(CC(=O)Nc2ccc3c(c2)OCCO3)C1 (configuration not stated) | 5 | 6.3* | -1 | 1 | 2 | 3
NS(=O)(=O)c1ccc(NC(=O)COc2ncnc3c2cnn3-c2ccccc2)cc1 | 0 | 5.5* | 0 | 0 | 6 | 0
CC(C)(C)c1ccc(-c2n[nH]c(=S)n2CCCN2CCOCC2)cc1 | 2 | 8.7* | 3 | 0 | 7.6* | 0
SMILES | Rev-erbA mod | Rin1 Abl inh | PG9 Ab binder | Tb MetRS inh | Rin1 Abl conf | GFP quench | others
C[C@H]1[C@@H](N(C)C)CC[C@@]23CCCN2C(=O)CCC[C@@H]13 | -3 | x | x | x | x | x
N#Cc1ccc2c(c1)NC(=O)C1CCCN21 (configuration not stated) | -2 | -2 | 0 | 1 | x | x
CC(C)N=c1scc(-c2ccco2)n1/N=C/c1ccc(O)c(O)c1 | 0 | 2 | -1 | -1 | x | x
O=c1cc(CO)oc(CN2CCN(Cc3ccccc3)CC2)c1O | 1 | 5 | 0 | 0 | x | x
COc1cc(C(=O)OCC(=O)Nc2ccc(S(=O)(=O)N3CCCC3)cc2)cc(OC)c1OC | 4 | 18* | 0 | 0 | 30* | 0 | GFP quench DR=>68
C[C@@H]1CC2C3CCC4=CC(=O)C=C[C@]4(C)[C@@]3(F)[C@@H](O)C[C@]2(C)[C@@]1(O)C(=O)CO (some centres not stated) | -5 | x | x | x | x | x
Cc1c(C(=O)O)c(O)cc2c1C(=O)c1c(O)c([C@@H]3O[C@H](CO)[C@@H](O)[C@H](O)[C@H]3O)c(O)c(O)c1C2=O | -3 | 21* | -42 | 0 | 27* | 5
Cc1ccc2[nH]c3c(c2c1)SC(C)(C)CC3=O | 4 | 0 | 2 | 0 | x | x
C#C[C@]1(O)CCC2C3CCC4=CC(=O)CC[C@@H]4C3CC[C@@]21CC (some centres not stated) | -3 | x | x | x | x | x
COc1cc(O)c(C(C)=O)c(CC(=O)O)c1 | -14 | 20* | -1 | -2 | 25* | 5 | GFP quench DR=>67
O=C1Nc2ccccc2N=C(c2ccccc2)c2ccccc21 | 1 | 5.9* | 0 | 0 | 2 | -3
CC(=O)Nc1ccc(-c2ccnc3c2CC(C)(C(=O)NCc2ccc(N4CCN(C)CC4)cc2)O3)cc1 (configuration not stated) | -4 | 8.7* | 0 | 0 | 6.6* | 0
C[C@H]1[C@@H](OC(=O)NCc2cccs2)CC[C@@]23CCCN2C(=O)CCC[C@@H]13 | -6 | x | x | x | x | x
O=c1oc(-c2ccccc2)c(-c2ccccc2)c2ccccc12 | -5 | 2 | 1 | 0 | x | x
